In general, pKB refers to the KB on a negative log10 scale, so that one unit is a factor of ten. A lower pKB goes with a large KB.

From ChEMBL document CHEMBL1134388, “Nonpeptide cholecystokinin-2 receptor agonists” (J Med Chem, 2001) come the findings set out here.

For test [1], the target named is T1, Gastrin/cholecystokinin type B receptor (Mus musculus) (UniProt P56481).
T1 sequence (whole entry): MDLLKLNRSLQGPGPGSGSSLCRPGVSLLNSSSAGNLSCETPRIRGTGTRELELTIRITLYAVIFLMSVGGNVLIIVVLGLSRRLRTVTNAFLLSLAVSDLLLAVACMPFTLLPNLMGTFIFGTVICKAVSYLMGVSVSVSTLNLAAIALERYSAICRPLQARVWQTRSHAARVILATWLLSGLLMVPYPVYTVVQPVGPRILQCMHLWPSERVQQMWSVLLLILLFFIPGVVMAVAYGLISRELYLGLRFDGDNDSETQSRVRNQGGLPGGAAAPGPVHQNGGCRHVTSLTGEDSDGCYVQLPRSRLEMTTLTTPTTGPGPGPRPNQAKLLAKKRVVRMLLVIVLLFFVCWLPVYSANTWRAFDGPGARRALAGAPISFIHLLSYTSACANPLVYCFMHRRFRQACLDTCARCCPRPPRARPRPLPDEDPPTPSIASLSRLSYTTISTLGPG
Kind of test: Antagonistic activity against CCK2 receptor in mouse cortex assay using [125 I]-BH-CCK-8S. Format: functional, tissue-based. The method, boiled down: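 Radioligand competition binding to CCK2 sites in mouse cerebral cortex homogenates against 20 pM [125I]BH-CCK-8S; pKB reported as mean ± SEM from at least three separate experiments.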

The target in test [2] is T2, Gastrin/cholecystokinin type B receptor (Rattus norvegicus) (UniProt P30553).
T2 sequence (whole entry): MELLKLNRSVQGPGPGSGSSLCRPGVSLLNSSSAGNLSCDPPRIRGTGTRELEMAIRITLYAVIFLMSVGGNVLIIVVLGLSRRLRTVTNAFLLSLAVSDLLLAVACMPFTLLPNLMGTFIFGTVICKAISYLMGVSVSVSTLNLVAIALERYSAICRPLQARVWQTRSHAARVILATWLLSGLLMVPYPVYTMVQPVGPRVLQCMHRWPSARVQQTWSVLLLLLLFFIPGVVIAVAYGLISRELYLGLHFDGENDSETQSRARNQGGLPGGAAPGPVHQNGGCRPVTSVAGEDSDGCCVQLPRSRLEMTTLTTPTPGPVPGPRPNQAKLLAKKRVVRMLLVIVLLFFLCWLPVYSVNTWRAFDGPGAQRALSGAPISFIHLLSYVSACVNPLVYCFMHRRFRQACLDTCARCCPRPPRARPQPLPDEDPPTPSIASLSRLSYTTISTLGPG
Kind of test: Antagonistic activity against CCK2 receptor in rat stomach. It counts as functional, tissue-based.

Test [3] is filed under the species Mus musculus. Kind of test: Effect on acid secretion was determined in isolated,lumen-perfused immature mouse stomach; Acid secretion. It counts as functional. The method, boiled down: (§1)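 Isolated, lumen-perfused mouse stomach; compound applied alone and acid secretion observed, scored as present or absent. Tested as bis(N-methyl-D-glucamine) salts.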
The species entered for test [4] is Mus musculus. Kind of test: Charecterization of agonist response of ligand in mouse stomach bioassay. Format: functional.
The species entered for test [5] is Mus musculus. Kind of test: Effect on acid secretion was determined in isolated,lumen-perfused immature mouse stomach; No acid secretion. It counts as functional. The method, boiled down: as §1
For test [6], the species on record is Mus musculus. Kind of test: Charecterization of agonist response of ligand in mouse stomach bioassay measured as affinity of L-365260. It counts as functional.

Structures are written as SMILES. Calls of active or inactive are those of the source. The rule behind the calls is not given here.

Consider `CCCCn1ccc2cc(C(=O)NCC34CC5CC(CC(C5)C3)C4)c(C(=O)N[C@@H](Cc3ccccc3)C(=O)Nc3cc(C(=O)O)cc(C(=O)O)c3)cc21`, for which the pKB in test [1] turned out to be 7.52; in test [2], 6.86. Further, the Acid secretion result in the test listed under Mus musculus [3] is “Active”.
On to `Cn1ccc2cc(C(=O)NCC34CC5CC(CC(C5)C3)C4)c(C(=O)N[C@@H](Cc3ccccc3)C(=O)Nc3cc(C(=O)O)cc(C(=O)O)c3)cc21`, for which the pKB in test [1] was determined as 8.36; in test [2] it was 8.57. Further, in the test listed under Mus musculus [3], the Acid secretion result was “Active”. In the test listed under Mus musculus [4], this compound came in with a pA50 of 7.94.
Consider `CC(=O)n1ccc2cc(C(=O)N[C@@H](Cc3ccccc3)C(=O)Nc3cc(C(=O)O)cc(C(=O)O)c3)c(C(=O)NCC34CC5CC(CC(C5)C3)C4)cc21`, for which the pKB in test [1] was found to be 8.74; in test [2], 8.72.
Consider `O=C(O)c1cc(NC(=O)[C@H](Cc2ccccc2)NC(=O)c2cc3[nH]ccc3cc2C(=O)NCC23CC4CC(CC(C4)C2)C3)cc(C(=O)O)c1`, for which the figures for the pKB in test [1] and in test [2] were 7.87 and 9.26, respectively. The Acid secretion entry in the test listed under Mus musculus [5] was “inactive”.
For `Cn1ccc2cc(C(=O)N[C@@H](Cc3ccccc3)C(=O)Nc3cc(C(=O)O)cc(C(=O)O)c3)c(C(=O)NCC34CC5CC(CC(C5)C3)C4)cc21` (stereo in doubt; 3) [listing 1 of 2 here], in the test listed under Mus musculus [4], the pA50 is reported as 8.4. For the same compound, the pKB in the test listed under Mus musculus [6] is listed as 7.04.
As to `Cn1cnc2cc(C(=O)N[C@@H](Cc3ccccc3)C(=O)Nc3cc(C(=O)O)cc(C(=O)O)c3)c(C(=O)NCC34CC5CC(CC(C5)C3)C4)cc21`, the pKB was found to be 7.6 in test [1] and 8.95 in test [2]. In addition, in the test filed under Mus musculus [3], the Acid secretion result was “Active”.
With `Cn1ccc2cc(C(=O)N[C@@H](Cc3ccccc3)C(=O)Nc3cc(C(=O)O)cc(C(=O)O)c3)c(C(=O)NCC34CC5CC(CC(C5)C3)C4)cc21` (stereo in doubt; 4) [listing 1 of 2 here], the pA50 in the test filed under Mus musculus [4] is listed as 8.69. In the test listed under Mus musculus [6], this compound displayed a pKB of 7.02.
In the case of `CCCCn1ccc2cc(C(=O)N[C@@H](Cc3ccccc3)C(=O)Nc3cc(C(=O)O)cc(C(=O)O)c3)c(C(=O)NCC34CC5CC(CC(C5)C3)C4)cc21`, the pKB in test [1] was 8.44; in test [2], 7.35. Moreover, in the test listed under Mus musculus [3], the Acid secretion entry was “Active”.
For `Cn1ccc2cc(C(=O)N[C@@H](Cc3ccccc3)C(=O)Nc3cc(C(=O)O)cc(C(=O)O)c3)c(C(=O)NCC34CC5CC(CC(C5)C3)C4)cc21` (stereo in doubt; 4) [listing 2 of 2 here], the pKB came to 9.43 in test [1] and 8.99 in test [2]. Further, the Acid secretion result in the test filed under Mus musculus [3] is “Active”.
On the same counts, the results for `Cn1ccc2cc(C(=O)N[C@@H](Cc3ccccc3)C(=O)Nc3cc(C(=O)O)cc(C(=O)O)c3)c(C(=O)NCC34CC5CC(CC(C5)C3)C4)cc21` (stereo in doubt; 3) [listing 2 of 2 here] are 8.42, 9.8 and “Active”.
As for `O=C(O)c1cc(NC(=O)[C@H](Cc2ccccc2)NC(=O)c2cc3cc[nH]c3cc2C(=O)NCC23CC4CC(CC(C4)C2)C3)cc(C(=O)O)c1`, the values for the pKB in test [1] and in test [2] were 8.96 and 9.9, respectively.
For `CSCC[C@H](NC(=O)[C@H](Cc1c[nH]c2ccccc12)NC(=O)CCNC(=O)OC(C)(C)C)C(=O)N[C@@H](CC(=O)O)C(=O)N[C@@H](Cc1ccccc1)C(N)=O` [PENTAGASTRIN], the pA50 in the test filed under Mus musculus [4] amounted to 7.73. For the same compound, in the test filed under Mus musculus [6] (read-out: pA2 (converted)), the Kb is 9.77 nM.
